Measurements from the array DNA melting data of Ke et al. (doi:10.1101/2024.01.08.574731).

Assays:
[1] = melting temperature; fluorescence melt of hairpins on a sequencing array, two-state fit, raised by 9.35 °C to match UV melts; conditions: sodium 0.088 M
Outline: (§1)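 Melting temperature and folding enthalpy were obtained by bootstrapped two-state fitting. Fits used Cy3 fluorescence of library hairpins with annealed Cy3 and quencher oligos on a sequenced MiSeq flow cell, imaged in 50 mM Na-HEPES pH 8.0, 25 mM NaCl in 2.5 °C steps up to 60 °C and normalised to pre-quench Cy3 and control constructs. Four replicates were combined by inverse-variance weighting, and fitted temperatures were raised by 9.35 °C to match UV melts.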

[2] = folding enthalpy; higher = less favourable; fluorescence melt of hairpins on a sequencing array, two-state fit; conditions: sodium 0.088 M
Outline: as §1

Row | Sequence | Tm [1] | folding enthalpy [2]
1 | GGAACAGGAAACTGTTTC (.(((((....))))).) | 44.4 °C | -31.7 kcal/mol
2 | GCAGTGCGAAAGCCGTGC (((..((....))..))) | 46.4 °C | -21.1 kcal/mol
3 | GATCATAAGTATGATC ((((((....)))))) | 47.7 °C | -33.6 kcal/mol
4 | GGATTAGGAAACTAATTC (.(((((....))))).) | 33.9 °C | -25.2 kcal/mol
5 | GGTCTCGGAAACGGGACC ((((.((....)).)))) | 57.5 °C | -44 kcal/mol
6 | GATTCCGAAAGGATAATC ((((((....)))..))) | 31.8 °C | -15.5 kcal/mol
7 | GGAGGAGGAAACTCCCCC ((.((((....)))).)) | 41.8 °C | -17.6 kcal/mol
8 | GATCTGGTCTCAGATC ((((((....)))))) | 53 °C | -43 kcal/mol
9 | GGGATAGGAAACTATCTC (.(((((....))))).) | 39.8 °C | -25.3 kcal/mol
10 | GATCTAGTGTTAGATC ((((((....)))))) | 40.6 °C | -30 kcal/mol
11 | GCGCGACGAAAGTCCCGC (((.(((....))).))) | 57.5 °C | -42.8 kcal/mol
12 | GTAAATCGAAAGATTAC (((.(((....)))))) | 33.9 °C | -14 kcal/mol
13 | GTAGATGCGAAAGCATAC (((..(((....)))))) | 31.1 °C | -11.9 kcal/mol
14 | GCTGGTCGAAAGACAAGC (((.(((....))).))) | 56.2 °C | -41.4 kcal/mol
15 | GATCTGTCCACAGATC ((((((....)))))) | 55.6 °C | -40.8 kcal/mol
16 | GCTATTCGAAAGAAAAGC (((.(((....))).))) | 39.1 °C | -27.9 kcal/mol
17 | GGCGGCGAAAGCCAGGCC ((((((....)))..))) | 62 °C | -18.8 kcal/mol
18 | GACCCCGAAAGGGCAGTC ((((((....)))..))) | 35.4 °C | -14 kcal/mol
19 | GCGGAGACCGC ((((...)))) | 53.2 °C | -24.4 kcal/mol
20 | GCCACGGGAAACCGCGGC (((.(((....))).))) | 59.1 °C | -44.5 kcal/mol
21 | GCAGTGCGAAAGCCCAGC ((.(.((....)).).)) | 38 °C | -15.4 kcal/mol
22 | GCAGAAACGAAAGTTTGC (((..(((....)))))) | 35.7 °C | -20.3 kcal/mol
23 | GCGATCGAAAGATGCCGC ((((((....)))..))) | 39.6 °C | -17 kcal/mol

Row | Sequence | Tm [1] | folding enthalpy [2]
24 | GCAGTGCGAAAGCTTTGC (((..((....))..))) | 51.2 °C | -14 kcal/mol
25 | GATCTGCGAAAGCACATC (((.(((....))).))) | 30.4 °C | -13.5 kcal/mol
26 | GTCAGCGAAAGCTAGGAC ((((((....)))..))) | 40 °C | -14.1 kcal/mol
27 | GATCTGGGTCAGATC ((((((...)))))) | 48.6 °C | -35.9 kcal/mol
28 | GTGCGCGAAAGCGGCCAC ((((((....)))..))) | 45.9 °C | -11.5 kcal/mol
29 | GATCTCTCCAGAGATC ((((((....)))))) | 56.7 °C | -40.2 kcal/mol
30 | GCGGGGGGAAACCCTCGC (((.(((....))).))) | 61.6 °C | -38 kcal/mol
31 | GCTTAGCGAAAGCGCAGC (((..((....))..))) | 46.9 °C | -17.6 kcal/mol
32 | GCTAACGAAAGTTAAGC ((((((....))).))) | 46.2 °C | -27.1 kcal/mol
33 | GCCCCGGGAAACCGAGGC (((.(((....))).))) | 54.1 °C | -29.5 kcal/mol
34 | GTCCTCGGAAACGAGGGC (.(((((....))))).) | 62.3 °C | -30.3 kcal/mol
35 | GATCAGCCGCTGATC ((((((...)))))) | 48.7 °C | -41 kcal/mol
36 | GTTCGCGGAAACACGAAC (((((.(....).))))) | 48.9 °C | -39.7 kcal/mol
37 | GCATTGCGAAAGCAGGGC ((..(((....)))..)) | 51 °C | -20.7 kcal/mol
38 | GCGAAAACGAAAGTTCGC (((..(((....)))))) | 51.6 °C | -30.4 kcal/mol
39 | GCAGCGCGAAAGCTGTGC (((..((....))..))) | 44.8 °C | -18.8 kcal/mol
40 | GGTAATCGAAAGATACC (((.(((....)))))) | 40.5 °C | -27.2 kcal/mol
41 | GCCCACGAAAGTGTTGGC ((((((....)))..))) | 49 °C | -20.4 kcal/mol
42 | GACGAGACGAAAGTCGTC (((..(((....)))))) | 49 °C | -13.8 kcal/mol
43 | GAGGTAGGAAACTGCTTC ((.(.((....)).).)) | 26.7 °C | -15.6 kcal/mol
44 | GCTTAACGAAAGTTCAGC (((.(((....))).))) | 44.4 °C | -31.6 kcal/mol
45 | GTAGGGGGAAACCCCTGC (.(((((....))))).) | 53.2 °C | -21.9 kcal/mol
46 | GCACCCCGAAAGGGCTGC (((.(((....))).))) | 50 °C | -24.9 kcal/mol

Row | Sequence | Tm [1] | folding enthalpy [2]
47 | GCCTGGACGAAAGTCGGC (((..(((....)))))) | 51.2 °C | -22.6 kcal/mol
48 | GCGACCGAAAGGTGGCGC ((((((....)))..))) | 66.9 °C | -31.5 kcal/mol
49 | GAAGGCGAAAGCCACTTC ((((((....)))..))) | 40.6 °C | -13.1 kcal/mol
50 | GAGTGACGAAAGTCTCTC (((.(((....))).))) | 50.9 °C | -32.2 kcal/mol
51 | GGTTACCGAAAGGTGACC (((.(((....))).))) | 58.8 °C | -41.4 kcal/mol
52 | GATCACCGCTGTGATC ((((((....)))))) | 57 °C | -36.3 kcal/mol
53 | GCCTTGGGAAACTGAGGC ((((..(....)..)))) | 45.1 °C | -29.9 kcal/mol
54 | GTGTGGGGAAACCTGCAC (((..((....))..))) | 44.8 °C | -31.9 kcal/mol
55 | GGGACTGGAAACAATCCC ((((.((....)).)))) | 37.9 °C | -27.6 kcal/mol
56 | GGAACCGAAAGGTCCTCC ((((((....)))..))) | 50.2 °C | -17.5 kcal/mol
57 | GTTACAGGAAACTGTAAC (((((((....))))))) | 55.5 °C | -42.8 kcal/mol
58 | GTCTACCGAAAGGTGAC (((.(((....)))))) | 50.3 °C | -23.8 kcal/mol
59 | GATCAGATGACTGATC ((((((....)))))) | 47.8 °C | -35.3 kcal/mol
60 | GGCGATCGAAAGATAGCC (((.(((....))).))) | 58 °C | -47 kcal/mol
61 | GATCGGGGATCCGATC ((((((....)))))) | 62.8 °C | -40.7 kcal/mol
62 | GTTTACGAAAGTACAAAC ((((((....)))..))) | 26.2 °C | -10.6 kcal/mol
63 | GTGGCACGAAAGTGTCAC (((.(((....))).))) | 67.2 °C | -42 kcal/mol
64 | GCAGGCTCGAAAGAGTGC (((..(((....)))))) | 36.6 °C | -19.8 kcal/mol
65 | CGGTCGGAAACGAGTCCG ((((((....)))..))) | 39.4 °C | -20.6 kcal/mol
66 | GGAGTACGAAAGTATCC (((.(((....)))))) | 38.5 °C | -22.7 kcal/mol
67 | GGCGTCGGAAACGGCGTC (.((.((....)).)).) | 53.9 °C | -27.7 kcal/mol
68 | GAAAAGCGAAAGCTTTC (((.(((....)))))) | 43.5 °C | -14.2 kcal/mol
69 | GGCTCCGAAAGGATTGCC ((((((....)))..))) | 48.7 °C | -19.6 kcal/mol

Row | Sequence | Tm [1] | folding enthalpy [2]
70 | GATCCGGGTCGGATC ((((((...)))))) | 58.6 °C | -29.6 kcal/mol
71 | GAATGAGGAAACTCACTC ((.((((....)))).)) | 26 °C | -11.2 kcal/mol
72 | GATTGGGGAAACTCAATC (((((.(....).))))) | 41.9 °C | -33.5 kcal/mol
73 | CGACAGCGGAAACGCTCG (((..(((....)))))) | 40.3 °C | -12.9 kcal/mol
74 | GGCTGCGGAAACGCAGTC (.(((((....))))).) | 66.1 °C | -22.4 kcal/mol
75 | CGAAACGGAAACGTATCG (((.(((....))).))) | 42.6 °C | -30.8 kcal/mol
76 | GTCACCGGAAACGATGAC ((((.((....)).)))) | 45.9 °C | -33.5 kcal/mol
77 | GCAAAGCGAAAGCTGAGC ((..(((....)))..)) | 55.9 °C | -18.5 kcal/mol
78 | GTCAGGCCGAAAGGCGAC (((..(((....)))))) | 46.9 °C | -18 kcal/mol
79 | GATCGAAGGATCGATC ((((((....)))))) | 51.4 °C | -22.9 kcal/mol
80 | GGAACCCGAAAGGGCTCC (((.(((....))).))) | 54.5 °C | -32.4 kcal/mol
81 | GCTGTAGGAAACTACGGC ((.((((....)))).)) | 53.3 °C | -42.9 kcal/mol
82 | GCACGGCGAAAGCTGAGC ((.(.((....)).).)) | 55.8 °C | -19 kcal/mol
83 | GATCGGCTGACCGATC ((((((....)))))) | 56.2 °C | -40.4 kcal/mol
84 | GTGCGGCGAAAGCCCCAC (((.(((....))).))) | 47.6 °C | -23 kcal/mol
85 | GTGATGGGAAACCGTCAC ((((.((....)).)))) | 52.9 °C | -50.2 kcal/mol
86 | GATCTTCAGGAAGATC ((((((....)))))) | 46.8 °C | -29 kcal/mol
87 | GTGCCATCGAAAGATCAC (((..(((....)))))) | 38.4 °C | -5.32 kcal/mol
88 | GTCAGGCGAAAGCCCGAC (((.(((....))).))) | 48.8 °C | -23.2 kcal/mol
89 | GCGTCACCGAAAGGTCGC (((..(((....)))))) | 51.2 °C | -25.2 kcal/mol
90 | GCCCCGTCGAAAGACGGC (((..(((....)))))) | 34.4 °C | -4.65 kcal/mol
91 | CGCACACGGAAACGTGCG (((..(((....)))))) | 52.9 °C | -22 kcal/mol
